Measured values: ChEMBL document CHEMBL3774372, “Design, physico-chemical properties and biological evaluation of some new N-[(phenoxy)alkyl]- and N-{2-[2-(phenoxy)ethoxy]ethyl}aminoalkanols as anticonvulsant agents” (Bioorg Med Chem, 2016)
The source made the active and inactive calls.

Legend:
Rattus norvegicus [1] = assay: Anticonvulsant activity in pilocarpine-induced status epilepticus Sprague-Dawley rat model at 30 mg/kg, ip after 2 hrs during post stage 3 seizure; type: functional, organism-based
Method in brief: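 Rats given pilocarpine 50 mg/kg ip and observed to first convulsive seizure (Racine stage 3–5, time zero); test drug then given ip in 0.5% methylcellulose. Efficacy = halting further stage 3–5 convulsive seizures; scored protected/tested, time after first stage 3 seizure.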

[2] = target: D(1A) dopamine receptor (Homo sapiens) (UniProt P21728); assay: Displacement of [3H]SCH23390 from human recombinant Dopamine D1 receptor expressed in CHO cells at 10^-5 M; type: cell-based
D(1A) dopamine receptor (Homo sapiens), sequence (P21728 whole entry): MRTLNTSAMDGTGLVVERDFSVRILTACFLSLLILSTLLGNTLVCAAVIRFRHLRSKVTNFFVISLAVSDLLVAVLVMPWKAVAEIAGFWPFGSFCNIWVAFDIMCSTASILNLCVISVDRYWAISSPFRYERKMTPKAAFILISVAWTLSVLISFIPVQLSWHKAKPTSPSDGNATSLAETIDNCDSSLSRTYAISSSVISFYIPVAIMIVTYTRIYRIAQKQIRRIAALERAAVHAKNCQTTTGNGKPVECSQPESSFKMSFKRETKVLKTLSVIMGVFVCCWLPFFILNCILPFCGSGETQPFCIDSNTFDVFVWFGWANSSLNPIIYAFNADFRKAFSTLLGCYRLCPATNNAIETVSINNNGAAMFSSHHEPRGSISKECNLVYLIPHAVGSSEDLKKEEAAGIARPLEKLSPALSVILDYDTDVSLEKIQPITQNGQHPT
Method in brief: (§1)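 Radioligand displacement screen with the test agent at a single 10^-5 M concentration; receptor source and radioligand per target as tabulated (recombinant human cell lines or rat cerebral cortex/urinary bladder).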

Mus musculus [3] = assay: Anticonvulsant activity in mouse assessed as protection against maximal electric shock-induced seizures at 30 mg/kg, ip measured after 0.5 hrs; type: functional, organism-based
Method in brief: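 Mice dosed ip with suspension in 0.5% methylcellulose; maximal electroshock applied at the listed time after dosing. Protection = abolition of hindlimb tonic extension component of seizure; reported as animals protected/animals tested.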

[4] = target: Galanin receptor type 1 (Homo sapiens) (UniProt P47211); assay: Displacement of [125I]galanin from human recombinant GAL1 receptor expressed in HEK293 cells at 10^-5 M; type: cell-based
Method in brief: (§2)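 Radioligand binding screen run at a single test concentration of 10^-5 M. Each target used its stated receptor source (human recombinant CHO or HEK-293 cells, endogenous cell lines, or rat tissue membranes) with the listed radioligand.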

Rattus norvegicus [5] = species on record: Rattus norvegicus; assay: Displacement of […] from rat cerebral cortex GABA-gated chloride channel at 10^-5 M; type: tissue-based; method in brief: as §2
[6] = target: 5-hydroxytryptamine receptor 2A (Homo sapiens) (UniProt P28223); assay: Displacement of [3H]ketanserin from human recombinant 5-HT2A receptor expressed in HEK293 cells at 10^-5 M; type: cell-based; method in brief: as §1
CHO = assay: Displacement of [3H]DADLE from human recombinant delta-type 2 opioid receptor expressed in CHO cells at 10^-5 M; type: cell-based; method in brief: as §2
[7] = target: Somatostatin receptor (Mus musculus) (UniProt P30935+O08858+P30875+P30873+P49660); assay: Displacement of [125I]Tyr11-somatostatin-14 from somatostatin receptor in mouse AtT20 cells at 10^-5 M; type: cell-based; method in brief: as §2
Somatostatin receptor (Mus musculus), sequence (P30935 whole entry): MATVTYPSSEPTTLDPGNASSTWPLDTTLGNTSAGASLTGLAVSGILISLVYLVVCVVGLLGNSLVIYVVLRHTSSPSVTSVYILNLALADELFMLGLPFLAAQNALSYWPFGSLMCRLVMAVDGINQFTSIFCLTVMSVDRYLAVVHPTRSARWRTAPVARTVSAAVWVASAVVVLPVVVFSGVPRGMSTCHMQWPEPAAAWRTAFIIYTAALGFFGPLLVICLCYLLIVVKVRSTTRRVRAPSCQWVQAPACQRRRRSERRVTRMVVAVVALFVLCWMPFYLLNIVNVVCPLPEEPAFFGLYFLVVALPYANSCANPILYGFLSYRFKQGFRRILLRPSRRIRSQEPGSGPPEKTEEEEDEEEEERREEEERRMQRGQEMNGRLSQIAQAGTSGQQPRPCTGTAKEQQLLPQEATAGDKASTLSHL
Somatostatin receptor (Mus musculus), sequence (O08858 whole entry): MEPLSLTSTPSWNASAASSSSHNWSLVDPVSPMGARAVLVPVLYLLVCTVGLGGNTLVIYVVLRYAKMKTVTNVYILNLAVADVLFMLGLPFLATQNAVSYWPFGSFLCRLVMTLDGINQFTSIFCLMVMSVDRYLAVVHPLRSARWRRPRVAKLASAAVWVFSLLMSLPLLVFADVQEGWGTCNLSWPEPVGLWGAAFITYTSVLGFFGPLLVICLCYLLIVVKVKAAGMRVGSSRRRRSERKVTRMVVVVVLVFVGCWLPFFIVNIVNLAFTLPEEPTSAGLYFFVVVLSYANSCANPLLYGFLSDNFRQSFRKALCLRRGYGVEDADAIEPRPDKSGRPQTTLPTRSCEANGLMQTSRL
Somatostatin receptor (Mus musculus), sequence (P30875 whole entry): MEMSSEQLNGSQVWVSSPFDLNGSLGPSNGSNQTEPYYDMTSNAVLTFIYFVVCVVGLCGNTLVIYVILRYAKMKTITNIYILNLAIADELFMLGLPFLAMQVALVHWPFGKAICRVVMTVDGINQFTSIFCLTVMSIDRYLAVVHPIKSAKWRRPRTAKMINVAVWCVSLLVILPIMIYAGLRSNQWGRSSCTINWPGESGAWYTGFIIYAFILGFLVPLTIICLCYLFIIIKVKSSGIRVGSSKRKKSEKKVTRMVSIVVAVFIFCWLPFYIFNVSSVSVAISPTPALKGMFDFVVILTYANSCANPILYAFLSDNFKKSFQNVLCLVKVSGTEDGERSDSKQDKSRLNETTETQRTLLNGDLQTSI
Somatostatin receptor (Mus musculus), sequence (P30873 whole entry): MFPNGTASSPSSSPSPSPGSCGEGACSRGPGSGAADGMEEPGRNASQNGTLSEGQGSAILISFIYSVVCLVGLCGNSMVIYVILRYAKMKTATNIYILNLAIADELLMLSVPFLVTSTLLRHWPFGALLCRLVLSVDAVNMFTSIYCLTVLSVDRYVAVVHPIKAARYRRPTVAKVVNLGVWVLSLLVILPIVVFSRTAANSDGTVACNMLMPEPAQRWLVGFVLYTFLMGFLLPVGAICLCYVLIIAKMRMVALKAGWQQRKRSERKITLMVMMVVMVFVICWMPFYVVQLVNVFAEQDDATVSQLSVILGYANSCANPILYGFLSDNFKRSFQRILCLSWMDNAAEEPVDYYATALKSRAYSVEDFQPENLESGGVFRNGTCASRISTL
Somatostatin receptor (Mus musculus), sequence (P49660 with tags, fused parts or gaps): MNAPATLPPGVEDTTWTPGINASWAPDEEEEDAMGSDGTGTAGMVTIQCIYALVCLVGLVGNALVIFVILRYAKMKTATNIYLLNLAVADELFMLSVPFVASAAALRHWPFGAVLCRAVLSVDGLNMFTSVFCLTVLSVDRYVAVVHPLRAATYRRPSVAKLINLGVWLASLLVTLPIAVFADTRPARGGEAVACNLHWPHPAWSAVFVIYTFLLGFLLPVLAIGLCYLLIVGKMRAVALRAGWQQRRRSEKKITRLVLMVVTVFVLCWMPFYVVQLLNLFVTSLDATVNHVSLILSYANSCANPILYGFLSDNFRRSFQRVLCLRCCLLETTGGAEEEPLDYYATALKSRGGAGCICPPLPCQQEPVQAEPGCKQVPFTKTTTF

Mus musculus [8] = assay: Anticonvulsant activity in mouse assessed as protection against subcutaneous pentylenetetrazol-induced seizures at 30 mg/kg, ip measured after 0.5 hrs; type: functional, organism-based
Method in brief: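 Mice dosed ip as 0.5% methylcellulose suspension; pentylenetetrazole 85 mg/kg in 0.9% NaCl injected subcutaneously into posterior midline, animals watched at least 30 min. Protection = no threshold seizure (single clonic spasm episode lasting ≥5 s); scored protected/tested.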

[9] = target: Muscarinic acetylcholine receptor M4 (Homo sapiens) (UniProt P08173); assay: Displacement of [3H]4-DAMP from human recombinant muscarinic M4 receptor expressed in CHO cells at 10^-5 M; type: cell-based; method in brief: as §2
[10] = target: Prostaglandin E2 receptor EP2 subtype (Homo sapiens) (UniProt P43116); assay: Displacement of [3H]PGE2 from human recombinant prostanoid EP2 receptor expressed in HEK293 cells at 10^-5 M; type: cell-based; method in brief: as §2
Prostaglandin E2 receptor EP2 subtype (Homo sapiens), sequence (P43116 whole entry): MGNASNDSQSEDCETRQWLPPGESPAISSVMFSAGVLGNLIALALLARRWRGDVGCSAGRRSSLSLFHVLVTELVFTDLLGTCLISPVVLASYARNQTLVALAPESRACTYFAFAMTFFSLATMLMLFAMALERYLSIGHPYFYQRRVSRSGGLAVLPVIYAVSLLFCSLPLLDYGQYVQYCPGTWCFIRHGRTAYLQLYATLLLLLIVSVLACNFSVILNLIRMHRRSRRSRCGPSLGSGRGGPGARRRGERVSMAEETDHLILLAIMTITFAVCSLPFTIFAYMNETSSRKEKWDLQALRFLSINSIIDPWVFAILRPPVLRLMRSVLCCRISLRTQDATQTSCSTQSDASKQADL

[11] = target: Muscarinic acetylcholine receptor M1 (Homo sapiens) (UniProt P11229); assay: Displacement of [3H]pirenzepine from human recombinant muscarinic M1 receptor expressed in CHO cells at 10^-5 M; type: cell-based; method in brief: as §1
[12] = target: 5-hydroxytryptamine receptor 6 (Homo sapiens) (UniProt P50406); assay: Displacement of [3H]LSD from human recombinant 5-HT6 receptor expressed in CHO cells at 10^-5 M; type: cell-based; method in brief: as §2
Rattus norvegicus [13] = species on record: Rattus norvegicus; assay: Displacement of [[…]]batrachotoxin from rat cerebral cortex Sodium channel site 2 at 10^-5 M; type: tissue-based
[14] = target: Vasopressin V1a receptor (Homo sapiens) (UniProt P37288); assay: Displacement of [3H]AVP from human recombinant arginine vasopressin receptor 1a expressed in CHO cells at 10^-5 M; type: cell-based; method in brief: as §2
Vasopressin V1a receptor (Homo sapiens), sequence (P37288 whole entry, looked up): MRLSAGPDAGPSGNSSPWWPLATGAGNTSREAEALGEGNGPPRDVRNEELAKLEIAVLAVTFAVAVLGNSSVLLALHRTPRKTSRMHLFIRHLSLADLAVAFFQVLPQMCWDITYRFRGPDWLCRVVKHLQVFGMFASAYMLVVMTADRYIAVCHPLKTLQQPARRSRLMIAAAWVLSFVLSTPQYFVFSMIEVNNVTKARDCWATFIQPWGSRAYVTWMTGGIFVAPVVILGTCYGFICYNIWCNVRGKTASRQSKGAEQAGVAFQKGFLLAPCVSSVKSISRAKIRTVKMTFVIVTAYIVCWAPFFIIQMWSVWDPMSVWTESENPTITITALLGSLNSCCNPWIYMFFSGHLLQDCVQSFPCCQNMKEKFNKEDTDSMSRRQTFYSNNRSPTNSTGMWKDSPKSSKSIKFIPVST

[15] = target: Beta-1 adrenergic receptor (Homo sapiens) (UniProt P08588); assay: Displacement of [3H](-)CGP12177 from human recombinant Beta-1 adrenergic receptor expressed in HEK293 cells at 10^-5 M; type: cell-based; method in brief: as §2
[16] = target: 5-hydroxytryptamine receptor 2B (Homo sapiens, UniProt P41595); assay: Displacement of [125I](+/-)DOI from human recombinant 5-HT2B receptor expressed in CHO cells at 10^-5 M; type: cell-based
[17] = target: Adenosine receptor A3 (Homo sapiens) (UniProt P0DMS8); assay: Displacement of [125I]ABMECA from human recombinant adenosine A3 receptor expressed in HEK293 cells at 10^-5 M; type: cell-based; method in brief: as §2
Adenosine receptor A3 (Homo sapiens), sequence (P0DMS8 whole entry): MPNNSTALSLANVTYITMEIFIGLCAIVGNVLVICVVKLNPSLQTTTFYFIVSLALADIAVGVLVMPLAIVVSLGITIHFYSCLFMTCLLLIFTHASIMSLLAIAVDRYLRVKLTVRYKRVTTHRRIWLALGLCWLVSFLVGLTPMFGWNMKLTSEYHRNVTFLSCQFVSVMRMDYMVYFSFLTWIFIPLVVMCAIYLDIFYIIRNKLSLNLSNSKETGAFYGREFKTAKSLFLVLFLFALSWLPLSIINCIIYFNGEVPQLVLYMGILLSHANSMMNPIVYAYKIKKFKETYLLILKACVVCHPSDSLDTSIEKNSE

[18] = target: D(3) dopamine receptor (Homo sapiens) (UniProt P35462); assay: Displacement of [3H]methylspiperone from human recombinant Dopamine D3 receptor expressed in CHO cells at 10^-5 M; type: cell-based; method in brief: as §1
Rattus norvegicus [19] = species on record: Rattus norvegicus; assay: Displacement of [35S]dATPalpha S from rat cerebral cortex P2Y receptor at 10^-5 M; type: tissue-based; method in brief: as §2
[20] = target: Cannabinoid receptor 1 (Homo sapiens) (UniProt P21554); assay: Displacement of [3H]CP 55940 from human recombinant CB1 receptor expressed in CHO cells at 10^-5 M; type: cell-based; method in brief: as §2
[21] = target: Adenosine receptor A2a (Homo sapiens) (UniProt P29274); assay: Displacement of [3H]CGS 21680 from human recombinant adenosine A2a receptor expressed in HEK293 cells at 10^-5 M; type: cell-based; method in brief: as §2
Adenosine receptor A2a (Homo sapiens), sequence (P29274 whole entry): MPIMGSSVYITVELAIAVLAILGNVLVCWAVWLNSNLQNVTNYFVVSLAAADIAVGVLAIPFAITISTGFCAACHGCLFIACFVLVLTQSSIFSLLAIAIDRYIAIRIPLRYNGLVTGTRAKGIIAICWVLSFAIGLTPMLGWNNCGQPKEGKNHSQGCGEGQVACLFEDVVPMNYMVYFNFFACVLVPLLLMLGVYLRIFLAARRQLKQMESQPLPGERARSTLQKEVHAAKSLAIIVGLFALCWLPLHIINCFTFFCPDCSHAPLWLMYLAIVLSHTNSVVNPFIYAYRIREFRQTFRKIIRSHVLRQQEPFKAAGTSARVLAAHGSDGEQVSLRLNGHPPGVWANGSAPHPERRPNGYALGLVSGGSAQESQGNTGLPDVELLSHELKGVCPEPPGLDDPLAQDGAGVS

Rattus norvegicus [22] = species on record: Rattus norvegicus; assay: Displacement of [3H]D888 from rat cerebral cortex L-type calcium channel verapamil binding site at 10^-5 M; type: tissue-based; method in brief: as §2
[23] = target: Translocator protein (Rattus norvegicus) (UniProt P16257); assay: Displacement of [3H]PK 11195 from rat heart peripheral-type benzodiazepine receptor at 10^-5 M; method in brief: as §2
Translocator protein (Rattus norvegicus), sequence (P16257 whole entry, looked up): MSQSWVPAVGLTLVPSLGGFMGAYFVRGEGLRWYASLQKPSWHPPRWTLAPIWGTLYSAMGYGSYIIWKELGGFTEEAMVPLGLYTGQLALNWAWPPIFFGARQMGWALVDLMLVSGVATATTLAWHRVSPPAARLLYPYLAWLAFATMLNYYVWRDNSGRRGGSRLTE

[24] = target: Type-2 angiotensin II receptor (Homo sapiens) (UniProt P50052); assay: Displacement of [125I]CGP42112A from human recombinant AT2 receptor expressed in HEK293 cells at 10^-5 M; type: cell-based; method in brief: as §2
[25] = target: Muscarinic acetylcholine receptor M2 (Homo sapiens) (UniProt P08172); assay: Displacement of [3H]AF-DX384 from human recombinant muscarinic M2 receptor expressed in CHO cells at 10^-5 M; type: cell-based; method in brief: as §2
[26] = target: Cholecystokinin receptor type A (Homo sapiens) (UniProt P32238); assay: Displacement of [125I]CCK-8s from human recombinant CCK-A receptor expressed in CHO cells at 10^-5 M; type: cell-based; method in brief: as §2
[27] = target: B2 bradykinin receptor (Homo sapiens) (UniProt P30411); assay: Displacement of [3H]bradykinin from human recombinant B2 bradykinin receptor at 10^-5 M; method in brief: as §1
B2 bradykinin receptor (Homo sapiens), sequence (P30411 whole entry): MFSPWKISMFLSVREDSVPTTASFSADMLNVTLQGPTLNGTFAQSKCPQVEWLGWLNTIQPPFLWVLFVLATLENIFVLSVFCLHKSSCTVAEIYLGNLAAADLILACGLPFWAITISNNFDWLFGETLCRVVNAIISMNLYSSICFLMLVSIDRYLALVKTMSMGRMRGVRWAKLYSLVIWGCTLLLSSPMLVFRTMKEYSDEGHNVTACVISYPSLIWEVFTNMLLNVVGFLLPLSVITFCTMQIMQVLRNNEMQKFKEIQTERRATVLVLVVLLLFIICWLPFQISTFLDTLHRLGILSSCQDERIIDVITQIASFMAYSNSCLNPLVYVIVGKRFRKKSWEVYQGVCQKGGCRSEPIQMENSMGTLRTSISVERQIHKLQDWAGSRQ

[28] = target: 5-hydroxytryptamine receptor 5A (Homo sapiens) (UniProt P47898); assay: Displacement of [3H]LSD from human recombinant 5-HT5A receptor expressed in HEK293 cells at 10^-5 M; type: cell-based; method in brief: as §2
5-hydroxytryptamine receptor 5A (Homo sapiens), sequence (P47898 whole entry): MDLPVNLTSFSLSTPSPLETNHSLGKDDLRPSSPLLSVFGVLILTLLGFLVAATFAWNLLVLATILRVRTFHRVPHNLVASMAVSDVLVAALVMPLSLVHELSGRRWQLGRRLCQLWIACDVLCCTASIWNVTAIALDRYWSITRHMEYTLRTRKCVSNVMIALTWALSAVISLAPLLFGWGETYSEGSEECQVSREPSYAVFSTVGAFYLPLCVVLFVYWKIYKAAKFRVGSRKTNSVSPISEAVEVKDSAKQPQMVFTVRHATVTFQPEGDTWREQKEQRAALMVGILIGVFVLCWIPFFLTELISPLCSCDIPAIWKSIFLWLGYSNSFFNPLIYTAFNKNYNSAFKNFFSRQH

Rattus norvegicus [29] = species on record: Rattus norvegicus; assay: Displacement of [3H]TCP from rat cerebral cortex PCP receptor at 10^-5 M; type: tissue-based; method in brief: as §1
[30] = target: Neuromedin-K receptor (Homo sapiens) (UniProt P29371); assay: Displacement of [3H]SR142801 from human recombinant NK3 receptor expressed in CHO cells at 10^-5 M; type: cell-based; method in brief: as §1
[31] = target: Glucocorticoid receptor (Homo sapiens) (UniProt P04150); assay: Displacement of [3H]dexamethasone from glucocorticoid receptor in human IM9 cells at 10^-5 M; type: cell-based; details: IM-9; method in brief: as §1

Row | Structure (SMILES) | Activity (Rattus norvegicus [1]) | inhibition [2] | Activity (Mus musculus [3]) | inhibition [4] | inhibition (Rattus norvegicus [5]) | inhibition [6] | inhibition (CHO) | inhibition [7] | Activity (Mus musculus [8]) | inhibition [9] | inhibition [10] | inhibition [11] | inhibition [12] | inhibition (Rattus norvegicus [13]) | inhibition [14] | inhibition [15] | inhibition [16] | inhibition [17] | inhibition [18] | inhibition (Rattus norvegicus [19]) | other results
1 | Cc1cccc(C)c1OCCOCCN[C@H](C)CO | inactive | 12.4% | Active | -0.7% | -7.6% | 22.6% | -1.7% | -5.5% | inactive | 11.2% | 3.4% | 6% | 6.7% | 54.9% | -3.2% | 4.8% | 89.4% | -1.8% | 44.1% | 9.4% | inhibition [20]: 12.6%; inhibition [21]: -0.8%; inhibition (Rattus norvegicus [22]): 43.6%; inhibition [23]: -3.9%; inhibition [24]: 6.4%; inhibition [25]: 20.8%; inhibition [26]: -3.6%; inhibition [27]: -3.9%; inhibition [28]: 4.2%; inhibition (Rattus norvegicus [29]): 9.6%; inhibition [30]: 8%; inhibition [31]: 31.3%
2 | Cc1cccc(C)c1OCCOCCN[C@@H](C)CO | inactive | 16.2% | Active | -0.4% | 4.6% | 32.1% | -2.2% | -2% | inactive | 15.7% | 11.2% | 22.8% | 15.4% | 79% | -0.8% | 11.1% | 78.8% | 3% | 57.4% | 9.4% | inhibition [20]: 11.1%; inhibition [21]: -4%; inhibition (Rattus norvegicus [22]): 65.9%; inhibition [23]: -6.7%; inhibition [24]: 11.7%; inhibition [25]: 37.2%; inhibition [26]: 2.2%; inhibition [27]: 1.6%; inhibition [28]: 10.7%; inhibition (Rattus norvegicus [29]): 5.8%; inhibition [30]: 15%; inhibition [31]: 8.3%
